Measurements as given in ChEMBL document CHEMBL3272292, “2-(2-Aminoethylamino)-1,2-diphenylethanol derivatives, a new class of topical antiinflammatory agents” (1977).

Columns and labels:
Format in all cases: functional
Rattus norvegicus [1] = assay: Antiinflammatory activity in immature rat assessed as inhibition of cantharidin-induced inflammation at 888 ug administered topically to outer surface of ear after 72 hrs relative to control
Method in brief: (§1)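 Test compounds applied topically to outer ear surface together with cantharidin, groups of 8-10 immature rats (50-60 g). Controls: vehicle-only group and cantharidin-only group. […] Significance vs irritant group by Student's t test or Fieller's theorem.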

Rattus norvegicus [2] = assay: Antiinflammatory activity in immature rat assessed as inhibition of cantharidin-induced inflammation at 924 ug administered topically to outer surface of ear after 72 hrs relative to control; method in brief: as §1
Rattus norvegicus [3] = assay: Antiinflammatory activity in immature rat assessed as inhibition of cantharidin-induced inflammation at 50 ug administered topically to outer surface of ear after 72 hrs relative to control; method in brief: as §1
Rattus norvegicus [4] = assay: Antiinflammatory activity in immature rat assessed as inhibition of cantharidin-induced inflammation at 100 ug administered topically to outer surface of ear after 72 hrs relative to control; method in brief: as §1
Rattus norvegicus [5] = assay: Antiinflammatory activity in immature rat assessed as inhibition of cantharidin-induced inflammation at 200 ug administered topically to outer surface of ear after 72 hrs relative to control; method in brief: as §1
Rattus norvegicus [6] = assay: Antiinflammatory activity in immature rat assessed as inhibition of cantharidin-induced inflammation at 400 ug administered topically to outer surface of ear after 72 hrs relative to control; method in brief: as §1
Rattus norvegicus [7] = assay: Antiinflammatory activity in immature rat assessed as inhibition of cantharidin-induced inflammation at 800 ug administered topically to outer surface of ear after 72 hrs relative to control; method in brief: as §1
Rattus norvegicus [8] = assay: Antiinflammatory activity in rat assessed as reduction in dry ganuloma tissue surrounding implanted cotton pellet at 1000 ug per pellet after 72 hrs relative to control; parameters: scale not given: the % may be the effect or the level left
Method in brief: (§2)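 Compound dissolved in ethanol, applied to cotton pellets and dried at room temperature. Two pellets implanted sc per rat, ten rats per dose group. Pellets removed at autopsy 72 h later. Activity read as reduction in dry granuloma tissue around pellets vs control group. Significance by Student's t test or Fieller's theorem.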

Rattus norvegicus [9] = assay: Antiinflammatory activity in rat assessed as reduction in dry ganuloma tissue surrounding implanted cotton pellet at 2000 ug per pellet after 72 hrs relative to control; parameters: scale not given: the % may be the effect or the level left; method in brief: as §2
Rattus norvegicus [10] = assay: Antiinflammatory activity in rat assessed as reduction in dry ganuloma tissue surrounding implanted cotton pellet at 4000 ug per pellet after 72 hrs relative to control; parameters: scale not given: the % may be the effect or the level left; method in brief: as §2
Rattus norvegicus [11] = assay: Antiinflammatory activity in rat assessed as reduction in dry ganuloma tissue surrounding implanted cotton pellet at 8000 ug per pellet after 72 hrs relative to control; parameters: scale not given: the % may be the effect or the level left; method in brief: as §2
Rattus norvegicus [12] = assay: Antiinflammatory activity in immature rat assessed as inhibition of cantharidin-induced inflammation at 5 ug administered topically to outer surface of ear after 72 hrs relative to control; method in brief: as §1
Rattus norvegicus [13] = assay: Antiinflammatory activity in immature rat assessed as inhibition of cantharidin-induced inflammation at 10 ug administered topically to outer surface of ear after 72 hrs relative to control; method in brief: as §1
Rattus norvegicus [14] = assay: Antiinflammatory activity in immature rat assessed as inhibition of cantharidin-induced inflammation at 20 ug administered topically to outer surface of ear after 72 hrs relative to control; method in brief: as §1
Rattus norvegicus [15] = assay: Antiinflammatory activity in immature rat assessed as inhibition of cantharidin-induced inflammation at 40 ug administered topically to outer surface of ear after 72 hrs relative to control; method in brief: as §1
Rattus norvegicus [16] = assay: Antiinflammatory activity in immature rat assessed as inhibition of cantharidin-induced inflammation at 80 ug administered topically to outer surface of ear after 72 hrs relative to control; method in brief: as §1
Rattus norvegicus [17] = assay: Antiinflammatory activity in rat assessed as reduction in dry ganuloma tissue surrounding implanted cotton pellet at 10 ug per pellet after 72 hrs relative to control; parameters: scale not given: the % may be the effect or the level left; method in brief: as §2
Rattus norvegicus [18] = assay: Antiinflammatory activity in rat assessed as reduction in dry ganuloma tissue surrounding implanted cotton pellet at 20 ug per pellet after 72 hrs relative to control; parameters: scale not given: the % may be the effect or the level left; method in brief: as §2
Rattus norvegicus [19] = assay: Antiinflammatory activity in rat assessed as reduction in dry ganuloma tissue surrounding implanted cotton pellet at 40 ug per pellet after 72 hrs relative to control; parameters: scale not given: the % may be the effect or the level left; method in brief: as §2
Rattus norvegicus [20] = assay: Antiinflammatory activity in rat assessed as reduction in dry ganuloma tissue surrounding implanted cotton pellet at 80 ug per pellet after 72 hrs relative to control; parameters: scale not given: the % may be the effect or the level left; method in brief: as §2

Row | Structure (SMILES) | inhibition (INH) (Rattus norvegicus [3]) | inhibition (INH) (Rattus norvegicus [4]) | inhibition (INH) (Rattus norvegicus [5]) | inhibition (INH) (Rattus norvegicus [6]) | inhibition (INH) (Rattus norvegicus [7]) | also measured
1 | CC12C(=O)N(CCNC(c3ccccc3)C(O)c3ccccc3)C(=O)C1(C)C1CCC2O1 (stereo not drawn) |  |  |  |  |  | inhibition (INH) (Rattus norvegicus [1]): 0%
2 | CC1(C(=O)O)C2CCC(O2)C1(C)C(=O)NCCNC(c1ccccc1)C(O)c1ccccc1 (stereo not drawn) |  |  |  |  |  | inhibition (INH) (Rattus norvegicus [2]): 67%
3 | O[C@@H](c1ccccc1)[C@@H](NCCN[C@@H](c1ccccc1)[C@@H](O)c1ccccc1)c1ccccc1 | 14% | 0% | 17% | 5% | 0% | 
4 | NCCN[C@@H](c1ccccc1)[C@@H](O)c1ccccc1 (racemic) | 19% | 19% | 46% | 72% | 88% | Activity (Rattus norvegicus [8]): 19%; Activity (Rattus norvegicus [9]): 28%; Activity (Rattus norvegicus [10]): 44%; Activity (Rattus norvegicus [11]): 49%
5 | NCCN[C@@H](c1ccccc1)[C@H](O)c1ccccc1 (racemic) |  | 7% | 9% | 56% | 88% | 
6 | CN(C)CCN[C@@H](c1ccccc1)[C@@H](O)c1ccccc1 (racemic) | 0% | 0% | 8% | 0% | 0% | 
7 | NCCN[C@@H](c1ccccc1)[C@@H](O)c1ccc(Cl)cc1 (racemic) | 20% | 23% | 35% | 64% | 90% | 
8 | NCCN[C@@H](c1ccc(Cl)cc1)[C@@H](O)c1ccccc1 (racemic) | 3% | 0% | 12% | 35% | 89% | 
9 | NCCCN[C@@H](c1ccccc1)[C@@H](O)c1ccccc1 (racemic) | 0% | 8% | 21% | 29% | 51% | 
10 | CC(=O)NCCN(C(C)=O)[C@@H](c1ccccc1)[C@@H](O)c1ccccc1 (racemic) | 0% | 11% | 9% | 0% | 40% | 
11 | CC(=O)NCCN[C@@H](c1ccccc1)[C@@H](O)c1ccccc1 (racemic) | 0% | 3% | 0% | 3% | 5% | 
12 | CC(=O)NCCN(C(C)=O)[C@@H](c1ccccc1)[C@@H](OC(C)=O)c1ccccc1 (racemic) | 6% | 13% | 7% | 13% | 0% | 
13 | NCCN[C@@H](c1ccc(Cl)cc1)[C@@H](O)c1ccc(Cl)cc1 (racemic) | 16% | 10% | 16% | 15% | 17% | 
14 | Cc1ccc([C@H](O)[C@@H](NCCN)c2ccccc2)cc1 (racemic) | 12% | 9% | 5% | 53% | 68% | 
15 | CN(C)CCCN[C@@H](c1ccccc1)[C@@H](O)c1ccccc1 (racemic) | 9% | 0% | 16% | 9% | 32% | 
16 | NCCCCN[C@@H](c1ccccc1)[C@@H](O)c1ccccc1 (racemic) | 10% | 5% | 37% | 54% | 87% | 
17 | CNCCN[C@@H](c1ccccc1)[C@@H](O)c1ccccc1 (racemic) | 15% | 20% | 20% | 6% | 26% | 
18 | CN(CCN)[C@@H](c1ccccc1)[C@@H](O)c1ccccc1 (racemic) | 0% | 8% | 1% | 11% | 41% | 
19 | CC(C)=NCCN[C@@H](c1ccccc1)[C@@H](O)c1ccccc1 (relative stereo) | 14% | 13% | 10% | 59% | 87% | 
20 | NCCNC(c1ccccc1)C(O)c1ccccc1 (single isomer, unassigned; (+)) |  | 2% | 0% | 29% | 96% | 
21 | NCCNC(c1ccccc1)C(O)c1ccccc1 (stereo in doubt; 8a) | 7% | 1% | 19% | 51% | 87% | 
22 | C[C@@H]1C[C@H]2[C@@H]3CCC4=CC(=O)C=C[C@]4(C)[C@@]3(F)[C@@H](O)C[C@]2(C)[C@@]1(O)C(=O)CO [DEXAMETHASONE] |  |  |  |  |  | inhibition (INH) (Rattus norvegicus [12]): 17%; inhibition (INH) (Rattus norvegicus [13]): 25%; inhibition (INH) (Rattus norvegicus [14]): 30%; inhibition (INH) (Rattus norvegicus [15]): 53%; inhibition (INH) (Rattus norvegicus [16]): 76%; Activity (Rattus norvegicus [17]): 16%; Activity (Rattus norvegicus [18]): 28%; Activity (Rattus norvegicus [19]): 34%; Activity (Rattus norvegicus [20]): 49%
